In data set [1] the test system is HUVEC. Description: Cytotoxicity assay. Format: cell-based. As to conditions: Homo sapiens, 72 h, read-out: IC50 on cell viability. The gist of the method: (§1)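 Cells grown in 0.2% gelatin-coated flasks in RPMI 1640 with 20% human serum, 2 mM glutamine, penicillin/streptomycin. Seeded at 3,000 cells/well and allowed to adhere ≥3 h (37 °C, 5% CO2), then exposed to a range of test compound concentrations for 72 h. Viability measured by CCK-8 or MTT, relative to vehicle-only cultures. Triplicate wells, ≥3 independent experiments. Apparent IC50 (concentration giving 50% viability) taken from mean dose-response curves.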

Data set [2] deals with 2H11 endothelial cells. In words: Cytotoxicity assay. Format: cell-based, murine. As to conditions: Mus musculus, Endothelial cell, 72 h, read-out: IC50 on cell viability. The procedure, abridged:
(§2)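 Cells maintained on uncoated flasks in RPMI 1640 with 10% FBS and 1% penicillin/streptomycin; mycoplasma-checked. Seeded at 3,000 cells/well, allowed ≥3 h adherence (37 °C, 5% CO2), then treated 72 h with graded test compound concentrations. CCK-8 or MTT colorimetric viability, expressed against vehicle-treated cultures. Triplicate wells, at least three independent runs. Apparent IC50 (concentration giving 50% viability) read from mean dose-response curves.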

The test system of data set [3] is Fibroblasts. Description: Cytotoxicity assay. Format: cell-based. The settings on record: Fibroblast, 72 h, read-out: IC50 on cell viability. The gist of the method:
as §1

Data set [4] relates to FSAII fibrosarcoma cells. Description: Cytotoxicity assay. Format: cell-based, murine. The settings on record: Mus musculus, 72 h, read-out: IC50 on cell viability. The procedure, abridged:
as §2

Data set [5] relates to MA148 ovarian carcinoma cells. In words: Cytotoxicity assay. As to conditions: Homo sapiens, Ovarian carcinoma cell, 72 h, read-out: IC50 on cell viability. Type of data set: cell-based. The procedure, abridged:
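3,000 cells/well, left to adhere at least 3 h at 37 °C in 5% CO2, then exposed to various test compound concentrations for 72 h. Viability read colorimetrically (CCK-8 or MTT) as percentage of vehicle-only cultures. Each experiment in triplicate, repeated ≥3 times. Apparent IC50 (concentration for 50% viability) derived from averaged dose-response curves.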

Data set [6] has as its system A549 lung carcinoma cells. In words: Cytotoxicity assay. Format: cell-based. As to conditions: Homo sapiens, A549, 72 h, read-out: IC50 on cell viability. The gist of the method: as §2
In data set [7] the test system is SCK mammary carcinoma cells. In words: Cytotoxicity assay. Format: cell-based, murine. The settings on record: Mus musculus, 72 h, read-out: IC50 on cell viability. The procedure, abridged: as §2
Data set [8] deals with B16F10 melanoma cells. Description: Cytotoxicity assay. Type of data set: cell-based, murine. As to conditions: Mus musculus, B16-F10, 72 h, read-out: IC50 on cell viability. The gist of the method: as §2
Data set [9] is described as follows: General toxicity. Type of data set: in vivo. As to conditions: 10 mg/kg IP BID, comparison study (Fig. 4b).

The IC50 is the point on the concentration scale where inhibition reaches its midpoint.

Take `CN(C)CCNC(=O)COc1c2cccc1Cc1cccc(c1OCC(=O)NCCN(C)C)Cc1cccc(c1OCC(=O)NCCN(C)C)Cc1cccc(c1OCC(=O)NCCN(C)C)C2` [PTX008]: the IC50 in data set [1] was 3 µM; in data set [2], over 100 µM; in data set [3], 35 µM; in data set [4] it was over 20 µM; in data set [5] it was 0.5 µM; in data set [6] it was 2 µM. Also, the IC50 in [7] is 100 µM; in data set [8] it was 80 µM. Besides, the “body weights of mice during treatment” value in [9] was “remained constant”.

The values are drawn from publication PMC4242102 (Investigational new drugs, 2013).
